Converted amounts (≈) assume the structure as drawn.
Key:
Pseudomonas aeruginosa = assay: Antibacterial activity against extended spectrum beta-lactamase IMP-4 producing multidrug resistant Pseudomonas aeruginosa clinical isolates after 18 hrs by broth microdilution method; assay type: functional
Acinetobacter baumannii = assay: Antibacterial activity against extended spectrum beta-lactamase OXA-23 producing multidrug resistant Acinetobacter baumannii clinical isolates after 18 hrs by broth microdilution method; assay type: functional
Klebsiella pneumoniae = assay: Antibacterial activity against extended spectrum beta-lactamase KPC-2 producing multidrug resistant Klebsiella pneumoniae clinical isolates after 18 hrs by broth microdilution method; assay type: functional
Escherichia coli = assay: Antibacterial activity against extended spectrum beta-lactamases producing Escherichia coli clinical isolates after 18 hrs by broth microdilution method; assay type: functional
Plasma = assay: Fraction unbound in human plasma at 10 uM after 4 hrs by LC-MS/MS based rapid equilibrium dialysis method; assay type: ADME, cell-free
Summary of the method: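 Human plasma spiked at 10 μM was dialysed against buffer in a rapid equilibrium dialysis device for 4 h at 37 °C under 5% CO2 (n = 4). Both sides were quantified by LC–MS/MS. Fraction unbound was taken as the buffer concentration divided by the total plasma-side concentration.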

[1] = Drug degradation in human plasma at 10 uM after 4 hrs by LC-MS/MS analysis; assay type: ADME, cell-free; conditions: read-out: Drug degradation
Summary of the method: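 Human plasma containing compound (10 μM, n = 4) was incubated for 4 h at 37 °C under 5% CO2. Concentrations at T0 and at 4 h were measured by LC–MS/MS, and degradation was expressed as a percentage relative to the T0 average.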

[2] = Klebsiella pneumoniae, 18 h, read-out: MIC

SMILES	MIC (Pseudomonas aeruginosa)	MIC (Acinetobacter baumannii)	MIC (Klebsiella pneumoniae)	MIC (Escherichia coli)	Fu (Plasma)	metabolised at 4 h, 10 µM [1]	MIC (Klebsiella pneumoniae; [2])
CC(O/N=C(\C(=O)N[C@@H]1C(=O)N(OS(=O)(=O)O)C1(C)C)c1csc(N)n1)c1cc(=O)c(O)cn1O (stereo partly specified)	0.25 to 8 µg/mL (≈ 0.469 to 15 µM)	0.5 to 64 µg/mL (≈ 0.939 to 120 µM)	0.03 to 64 µg/mL	0.06 to 0.25 µg/mL (≈ 0.113 to 0.469 µM)	41%	24%	–
Cc1cc(=O)c(O)cn1CCO/N=C(\C(=O)N[C@@H]1C(=O)N(OS(=O)(=O)O)C1(C)C)c1csc(N)n1	64 µg/mL (≈ 121 µM)	8 to 64 µg/mL (≈ 15.1 to 121 µM)	–	1 to 64 µg/mL (≈ 1.88 to 121 µM)	–	–	8 to 64 µg/mL (≈ 15.1 to 121 µM)
CC(C)[C@H](O/N=C(\C(=O)N[C@@H]1C(=O)N(OS(=O)(=O)O)C1(C)C)c1nc(N)sc1Cl)c1cc(=O)c(O)cn1O	0.06 to 1 µg/mL (≈ 0.101 to 1.68 µM)	0.5 to 1 µg/mL (≈ 0.84 to 1.68 µM)	–	0.06 to 1 µg/mL (≈ 0.101 to 1.68 µM)	23%	33%	0.25 to 0.5 µg/mL (≈ 0.42 to 0.84 µM)
Cn1nc(O)c(=O)nc1SCCO/N=C(\C(=O)N[C@@H]1C(=O)N(OS(=O)(=O)O)C1(C)C)c1csc(N)n1	16 to 64 µg/mL (≈ 28.3 to 113 µM)	16 to 64 µg/mL (≈ 28.3 to 113 µM)	–	1 to 8 µg/mL (≈ 1.77 to 14.2 µM)	–	–	16 to 64 µg/mL (≈ 28.3 to 113 µM)
CC1(C)[C@H](NC(=O)/C(=N\OC(c2nccs2)c2cc(=O)c(O)cn2O)c2csc(N)n2)C(=O)N1OS(=O)(=O)O (stereo partly specified)	1 to 2 µg/mL (≈ 1.66 to 3.32 µM)	0.5 to 2 µg/mL (≈ 0.831 to 3.32 µM)	–	–	–	–	–
CC(C)OCC(O/N=C(\C(=O)N[C@@H]1C(=O)N(OS(=O)(=O)O)C1(C)C)c1csc(N)n1)c1cc(=O)c(O)cn1O (stereo partly specified)	0.5 to 8 µg/mL (≈ 0.847 to 13.5 µM)	1 to 8 µg/mL (≈ 1.69 to 13.5 µM)	–	–	–	–	0.25 to 64 µg/mL (≈ 0.423 to 108 µM)
CC1(C)[C@H](NC(=O)/C(=N\OCc2ccn(O)c(=O)c2)c2csc(N)n2)C(=O)N1OS(=O)(=O)O	64 µg/mL (≈ 127 µM)	4 to 64 µg/mL (≈ 7.96 to 127 µM)	–	0.25 to 4 µg/mL (≈ 0.498 to 7.96 µM)	–	–	4 to 64 µg/mL (≈ 7.96 to 127 µM)
COCC(O/N=C(\C(=O)N[C@@H]1C(=O)N(OS(=O)(=O)O)C1(C)C)c1csc(N)n1)c1cc(=O)c(O)cn1O (stereo partly specified)	1 to 4 µg/mL (≈ 1.78 to 7.11 µM)	0.125 to 1 µg/mL (≈ 0.222 to 1.78 µM)	–	–	67%	57%	0.06 to 2 µg/mL (≈ 0.107 to 3.56 µM)
CC1(C)[C@H](NC(=O)/C(=N\OC(c2ccccc2)c2cc(=O)c(O)cn2O)c2csc(N)n2)C(=O)N1OS(=O)(=O)O (stereo partly specified)	0.5 to 2 µg/mL (≈ 0.841 to 3.36 µM)	0.5 to 2 µg/mL (≈ 0.841 to 3.36 µM)	–	–	–	–	–
CC1(C)[C@H](NC(=O)/C(=N\OC(c2cccs2)c2cc(=O)c(O)cn2O)c2csc(N)n2)C(=O)N1OS(=O)(=O)O (stereo partly specified)	0.5 to 2 µg/mL (≈ 0.832 to 3.33 µM)	0.5 to 2 µg/mL (≈ 0.832 to 3.33 µM)	–	–	–	–	0.06 to 16 µg/mL (≈ 0.0999 to 26.6 µM)
CNC(=O)C(O/N=C(\C(=O)N[C@@H]1C(=O)N(OS(=O)(=O)O)C1(C)C)c1csc(N)n1)c1cc(=O)c(O)cn1O (stereo partly specified)	4 µg/mL (≈ 6.95 µM)	0.25 to 1 µg/mL (≈ 0.434 to 1.74 µM)	–	0.06 to 4 µg/mL (≈ 0.104 to 6.95 µM)	69%	36%	0.25 to 2 µg/mL (≈ 0.434 to 3.48 µM)
CC(C)[C@@H](O/N=C(\C(=O)N[C@@H]1C(=O)N(OS(=O)(=O)O)C1(C)C)c1csc(N)n1)c1cc(=O)c(O)cn1O	1 to 4 µg/mL (≈ 1.78 to 7.14 µM)	0.25 to 64 µg/mL (≈ 0.446 to 114 µM)	–	0.06 to 2 µg/mL (≈ 0.107 to 3.57 µM)	–	–	0.06 to 0.5 µg/mL (≈ 0.107 to 0.892 µM)
CC(O/N=C(\C(=O)N[C@@H]1C(=O)N(OS(=O)(=O)O)C1(C)C)c1nsc(N)n1)c1cc(=O)c(O)cn1O (stereo partly specified)	0.5 to 64 µg/mL (≈ 0.937 to 120 µM)	2 to 64 µg/mL (≈ 3.75 to 120 µM)	–	–	37%	13%	0.25 to 64 µg/mL (≈ 0.469 to 120 µM)
CC1(C)[C@H](NC(=O)/C(=N\OC(c2cc(=O)c(O)cn2O)C2CC2)c2csc(N)n2)C(=O)N1OS(=O)(=O)O (stereo partly specified)	0.25 to 4 µg/mL (≈ 0.448 to 7.16 µM)	0.5 to 2 µg/mL (≈ 0.895 to 3.58 µM)	0.06 to 64 µg/mL	0.06 to 4 µg/mL (≈ 0.107 to 7.16 µM)	39%	24%	–
CSC[C@H](O/N=C(\C(=O)N[C@@H]1C(=O)N(OS(=O)(=O)O)C1(C)C)c1csc(N)n1)c1cc(=O)c(O)cn1O	0.5 to 2 µg/mL (≈ 0.864 to 3.46 µM)	0.5 to 4 µg/mL (≈ 0.864 to 6.91 µM)	>0.06 to 64 µg/mL	–	29%	39%	–
CC(C)C(O/N=C(\C(=O)N[C@@H]1C(=O)N(OS(=O)(=O)O)C1(C)C)c1nsc(N)n1)c1cc(=O)c(O)cn1O (stereo partly specified)	0.5 to 32 µg/mL (≈ 0.89 to 57 µM)	0.5 to 4 µg/mL (≈ 0.89 to 7.12 µM)	–	0.06 to 2 µg/mL (≈ 0.107 to 3.56 µM)	28%	11%	0.06 to 1 µg/mL (≈ 0.107 to 1.78 µM)
CC(O/N=C(\C(=O)N[C@@H]1C(=O)N(OS(=O)(=O)O)C1(C)C)c1nc(N)sc1Cl)c1cc(=O)c(O)cn1O (stereo partly specified)	0.5 to 4 µg/mL (≈ 0.882 to 7.06 µM)	0.25 to 2 µg/mL (≈ 0.441 to 3.53 µM)	–	–	20%	20%	0.06 to 1 µg/mL (≈ 0.106 to 1.76 µM)
CO/N=C(\C(=O)N[C@@H]1C(=O)N2C(C(=O)[O-])=CCS[C@H]12)c1csc(N)n1.[Na+] [CEFTIZOXIME SODIUM]	> 64 µg/mL	32 to 64 µg/mL	–	0.5 to 2 µg/mL	–	–	32 to 64 µg/mL
CSC[C@@H](O/N=C(\C(=O)N[C@@H]1C(=O)N(OS(=O)(=O)O)C1(C)C)c1csc(N)n1)c1cc(=O)c(O)cn1O	1 to 8 µg/mL (≈ 1.73 to 13.8 µM)	0.5 to 2 µg/mL (≈ 0.864 to 3.46 µM)	–	–	–	–	0.125 to 0.5 µg/mL (≈ 0.216 to 0.864 µM)
CC(C)[C@H](O/N=C(\C(=O)N[C@@H]1C(=O)N(OS(=O)(=O)O)C1(C)C)c1nsc(N)n1)c1cc(=O)c(O)cn1O	1 to 2 µg/mL (≈ 1.78 to 3.56 µM)	1 to 4 µg/mL (≈ 1.78 to 7.12 µM)	–	0.5 to 2 µg/mL (≈ 0.89 to 3.56 µM)	27%	16%	1 to 4 µg/mL (≈ 1.78 to 7.12 µM)
CC(=O)N(O)CCO/N=C(\C(=O)N[C@@H]1C(=O)N(OS(=O)(=O)O)C1(C)C)c1csc(N)n1	≥ 64 µg/mL	16 to 64 µg/mL (≈ 33.3 to 133 µM)	–	4 to 32 µg/mL (≈ 8.32 to 66.6 µM)	–	–	32 to 64 µg/mL (≈ 66.6 to 133 µM)
C=CC(O/N=C(\C(=O)N[C@@H]1C(=O)N(OS(=O)(=O)O)C1(C)C)c1csc(N)n1)c1cc(=O)c(O)cn1O (stereo partly specified)	0.5 to 2 µg/mL (≈ 0.918 to 3.67 µM)	0.25 to 2 µg/mL (≈ 0.459 to 3.67 µM)	>0.03 to 64 µg/mL	–	–	–	–
CCC(O/N=C(\C(=O)N[C@@H]1C(=O)N(OS(=O)(=O)O)C1(C)C)c1csc(N)n1)c1cc(=O)c(O)cn1O (stereo partly specified)	0.125 to 4 µg/mL (≈ 0.229 to 7.32 µM)	0.25 to 2 µg/mL (≈ 0.457 to 3.66 µM)	>0.03 to 64 µg/mL	0.25 to 2 µg/mL (≈ 0.457 to 3.66 µM)	35%	27%	–
CC1(C)[C@H](NC(=O)/C(=N\OC(CO)c2cc(=O)c(O)cn2O)c2csc(N)n2)C(=O)N1OS(=O)(=O)O (stereo partly specified)	0.25 to 16 µg/mL (≈ 0.456 to 29.2 µM)	0.5 to 2 µg/mL (≈ 0.912 to 3.65 µM)	–	0.06 to 4 µg/mL (≈ 0.109 to 7.29 µM)	59%	50%	0.25 to 64 µg/mL (≈ 0.456 to 117 µM)
CC1(C)[C@H](NC(=O)/C(=N\OC(C(=O)O)c2cc(=O)c(O)cn2O)c2csc(N)n2)C(=O)N1OS(=O)(=O)O (stereo partly specified)	1 to 4 µg/mL (≈ 1.78 to 7.11 µM)	0.5 µg/mL (≈ 0.889 µM)	–	0.125 to 4 µg/mL (≈ 0.222 to 7.11 µM)	–	–	0.25 to 1 µg/mL (≈ 0.444 to 1.78 µM)
CC(C)[C@@H](O/N=C(\C(=O)N[C@@H]1C(=O)N(OS(=O)(=O)O)C1(C)C)c1nsc(N)n1)c1cc(=O)c(O)cn1O	1 to 4 µg/mL (≈ 1.78 to 7.12 µM)	0.5 to 64 µg/mL (≈ 0.89 to 114 µM)	–	0.5 to 8 µg/mL (≈ 0.89 to 14.2 µM)	–	–	0.5 to 2 µg/mL (≈ 0.89 to 3.56 µM)
CC(C)[C@@H](O/N=C(\C(=O)N[C@@H]1C(=O)N(OS(=O)(=O)O)C1(C)C)c1nc(N)sc1Cl)c1cc(=O)c(O)cn1O	0.5 to 4 µg/mL (≈ 0.84 to 6.72 µM)	0.25 to 64 µg/mL (≈ 0.42 to 108 µM)	–	0.125 to 1 µg/mL (≈ 0.21 to 1.68 µM)	–	–	0.5 to 2 µg/mL (≈ 0.84 to 3.36 µM)
CC(C)SCC(O/N=C(\C(=O)N[C@@H]1C(=O)N(OS(=O)(=O)O)C1(C)C)c1csc(N)n1)c1cc(=O)c(O)cn1O (stereo partly specified)	0.25 to 4 µg/mL (≈ 0.412 to 6.59 µM)	0.25 to 2 µg/mL (≈ 0.412 to 3.3 µM)	–	–	21%	34%	0.06 to 1 µg/mL (≈ 0.0989 to 1.65 µM)
COC(=O)C(O/N=C(\C(=O)N[C@@H]1C(=O)N(OS(=O)(=O)O)C1(C)C)c1csc(N)n1)c1cc(=O)c(O)cn1O (stereo partly specified)	1 to 4 µg/mL (≈ 1.73 to 6.94 µM)	0.5 to 1 µg/mL (≈ 0.867 to 1.73 µM)	–	0.25 to 1 µg/mL (≈ 0.434 to 1.73 µM)	61%	66%	0.25 to 2 µg/mL (≈ 0.434 to 3.47 µM)
